Results on eight molecules are retold here after ChEMBL document CHEMBL4706514, “PSNCBAM-1 analogs: Structural evolutions and allosteric properties at cannabinoid CB1 receptor” (Eur J Med Chem, 2020).

Experiment [1] has as its target Cannabinoid receptor 1 (Homo sapiens) (UniProt P21554). The experiment can be described thus: Positive allosteric modulation of human CB1 receptor expressed in CHO cell membranes assessed as increase in binding [3H]CP55940 to the receptor up to 10 uM after 60 mins by liquid scintillation spectrometric method relative to control. The settings on record: Cell membrane, filed as positive allosteric modulator, dose microM <=10, time 60.0 min. The method, boiled down: (§1)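 Membranes from CHO cells stably expressing human CB1 (50.0 µg protein/tube) incubated 60 min at 37 °C with [3H]CP55940 0.700 nM and compound 1 nM to 10 µM (from 10.00 mM DMSO stocks; 0.1% DMSO). Ended with ice-cold Tris buffer and vacuum filtration, six washes. Filters oven-dried, then scintillation counted. Six independent experiments in duplicate; one-sample t-test against zero.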

Experiment [2] shares this target. The experiment can be described thus: Positive allosteric modulation of human CB1 receptor expressed in CHO cell membranes assessed as increase in binding [3H]CP55940 to the receptor after 60 mins by liquid scintillation spectrometric method. Conditions: Cell membrane, filed as positive allosteric modulator, dose 1-10000 nM. An outline of the steps: as §1
Experiment [3] shares this target. The experiment can be described thus: Inverse agonist activity at human CB1 receptor expressed in CHO cell membranes assessed as decrease in cellular response at 0.001 to 10 uM after 90 mins by [35S]-GTPgammaS binding based liquid scintillation spectrometric method relative to control. It is filed as functional. Further details: scale not given: the % may be the effect or the level left. Conditions: Cell membrane, dose 0.001-10 µM. An outline of the steps:
(§2)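 Compound alone, 1 nM to 10 µM (from 10.00 mM DMSO stocks; 0.1% DMSO per tube), incubated 90 min at 30 °C with hCB1-CHO membranes (50.0 µg protein/tube). Buffer: 50 mM Tris, 10 mM MgCl2, 100 mM NaCl, 0.2 mM EDTA, 1 mM DTT, pH 7.4, with [35S]GTPγS 0.1 nM and GDP 30 µM. Read by filtration and scintillation counting. Response expressed as % change from vehicle basal stimulation. Six independent experiments, each in duplicate.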

For experiment [4] the target is unchanged. Description: Positive allosteric modulation of human CB1 receptor expressed in CHO cell membranes assessed as increase in binding [3H]CP55940 to the receptor at 10 uM after 60 mins by liquid scintillation spectrometric method relative to control. The settings on record: Cell membrane. An outline of the steps:
as §1

For experiment [5] the target is unchanged. The experiment can be described thus: Positive allosteric modulation of human CB1 receptor expressed in CHO cell membranes assessed as increase in binding [3H]CP55940 to the receptor at 1 uM after 60 mins by liquid scintillation spectrometric method relative to control. Conditions: Cell membrane. The method, boiled down: as §1
Experiment [6] shares this target. Description: Inverse agonist activity at human CB1 receptor expressed in CHO cell membranes assessed as decrease in cellular response up to 1 uM after 90 mins by [35S]-GTPgammaS binding based liquid scintillation spectrometric method. Format: functional. The settings on record: Cell membrane, dose microM <=1, time 90.0 min. An outline of the steps: as §2
For experiment [7] the target is unchanged. The experiment can be described thus: Inverse agonist activity at human CB1 receptor expressed in CHO cell membranes assessed as decrease in cellular response >1 uM after 90 mins by [35S]-GTPgammaS binding based liquid scintillation spectrometric method. It is filed as functional. Further details: scale not given: the % may be the effect or the level left. The settings on record: Cell membrane, dose microM >1, time 90.0 min. An outline of the steps: as §2

Experiment [8] has the same target. Description: Negative allosteric modulation of human CB1 receptor expressed in CHO cell membranes assessed as decrease in CP55940-induced agonist activity at 1 uM after 90 mins by [35S]-GTPgammaS binding based liquid scintillation spectrometric method relative to control. It is filed as functional. Further details: scale not given: the % may be the effect or the level left. Conditions: Cell membrane. The method, boiled down: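 Test compound held fixed at 1 µM (from 10.00 mM DMSO stock) against CP55940 0.1 nM to 1 µM. Incubated with hCB1-CHO membranes (50.0 µg protein/tube, 0.1% DMSO) for 90 min at 30 °C, with [35S]GTPγS 0.1 nM and GDP 30 µM in Tris/MgCl2/NaCl/EDTA/DTT buffer, pH 7.4. Bound label filtered and counted. Data taken as % change over vehicle basal; mean of six experiments in duplicate.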

Experiment [9] addresses Cannabinoid receptor 2 (Homo sapiens) (UniProt P34972). Description: Binding affinity to human CB2 receptor expressed in CHO cell membranes assessed as displacement of [3H]CP55940 from the receptor > 1 uM after 60 mins by liquid scintillation spectrometric method. Conditions: Cell membrane, dose microM >1, time 60.0 min.
Experiment [10] concerns the target Cannabinoid receptor 1 (Homo sapiens) (UniProt P21554). Description: Inverse agonist activity at human CB1 receptor expressed in CHO cell membranes assessed as decrease in cellular response up to 10 uM after 90 mins by [35S]-GTPgammaS binding based liquid scintillation spectrometric method. It is filed as functional. Conditions: Cell membrane, dose microM <=10, time 90.0 min. The method, boiled down: as §2

Experiment [11] shares this target. Description: Negative allosteric modulation of human CB1 receptor expressed in CHO cell membranes assessed as decrease in CP55940-induced agonist activity at 100 nM after 90 mins by [35S]-GTPgammaS binding based liquid scintillation spectrometric method. Format: functional. The settings on record: Cell membrane, filed as negative allosteric modulator.
Experiment [12] concerns the target Cannabinoid receptor 2 (Homo sapiens) (UniProt P34972). Description: Positive allosteric modulation of human CB2 receptor expressed in CHO cell membranes assessed as increase in binding [3H]CP55940 to the receptor at 0.001 to 10 uM after 60 mins by liquid scintillation spectrometric method. The settings on record: Cell membrane, dose 0.001-10 µM. An outline of the steps:
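Human CB2 stably expressed in CHO cells; membranes at 50.0 µg protein/tube with [3H]CP55940 0.700 nM and compound 1 nM to 10 µM (0.1% DMSO). Incubated 60 min at 37 °C, then filtered under vacuum with ice-cold Tris buffer and scintillation counted. Six independent experiments, each in duplicate.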

Activity calls are given as the source filed them. The rule behind the calls is not given here.

Chain of Cannabinoid receptor 1 (Homo sapiens) (P21554 whole entry): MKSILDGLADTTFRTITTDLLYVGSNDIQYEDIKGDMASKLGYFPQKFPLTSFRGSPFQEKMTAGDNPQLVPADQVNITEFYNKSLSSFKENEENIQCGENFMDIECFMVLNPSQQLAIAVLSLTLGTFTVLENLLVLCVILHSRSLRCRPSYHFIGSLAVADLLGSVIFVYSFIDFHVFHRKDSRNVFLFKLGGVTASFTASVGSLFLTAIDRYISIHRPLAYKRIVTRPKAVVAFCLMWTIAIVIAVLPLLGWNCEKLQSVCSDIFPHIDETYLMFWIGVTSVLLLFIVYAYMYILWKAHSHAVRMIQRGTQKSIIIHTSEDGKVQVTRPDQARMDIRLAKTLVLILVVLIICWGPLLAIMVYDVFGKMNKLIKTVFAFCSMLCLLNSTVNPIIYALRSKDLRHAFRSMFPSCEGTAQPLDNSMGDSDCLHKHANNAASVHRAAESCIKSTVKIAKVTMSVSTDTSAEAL
Chain of Cannabinoid receptor 2 (Homo sapiens) (P34972 whole entry): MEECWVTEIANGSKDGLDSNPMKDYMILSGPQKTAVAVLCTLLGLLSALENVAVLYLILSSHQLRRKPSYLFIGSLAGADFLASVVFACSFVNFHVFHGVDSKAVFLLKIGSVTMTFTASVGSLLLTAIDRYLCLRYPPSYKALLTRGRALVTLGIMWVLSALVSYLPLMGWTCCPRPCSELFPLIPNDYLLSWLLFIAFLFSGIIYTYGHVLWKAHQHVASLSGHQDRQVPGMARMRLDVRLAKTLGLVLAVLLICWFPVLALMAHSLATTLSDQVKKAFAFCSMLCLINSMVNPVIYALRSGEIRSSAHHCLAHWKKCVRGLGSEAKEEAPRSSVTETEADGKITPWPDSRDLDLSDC

For the molecule `O=C(Nc1ccc(F)cc1)Nc1cccc(-c2cccc(N3CCCC3)c2)c1`, the Activity in experiment [1] was 70%; in experiment [2], “Dose-dependent effect”; in [3] (filed as inverse agonist) it was 45%.
With `O=C(Nc1ccc(Cl)cc1)Nc1cccc(Nc2ccccn2)c1`, the results for the Activity in experiment [1], in experiment [2] and in experiment [3] were 170%, “Dose-dependent effect” and 30%, respectively.
For `O=C(CCc1ccc(Cl)cc1)Nc1cccc(-c2cccc(N3CCCC3)c2)c1`, the result in experiment [4] was inactive.
On to `O=C(Nc1ccc(Cl)cc1)Nc1cccc(-c2cccc(N3CCCCC3)c2)c1`, for which the Activity was 40% in experiment [5], 30% in experiment [7] and 30% in experiment [8]. For the same molecule, in experiment [6], the result was inactive. Moreover, the Displacement entry in experiment [9] was “Active”.
As for `O=C(Nc1ccc(Cl)cc1)Nc1cccc(Nc2ccccc2)c1`, the Activity in [1] is 90%; in [2], “Dose-dependent effect”; in experiment [3], 30%.
Take `O=C(Nc1ccc(Cl)cc1)Nc1cccc(Nc2cccc(N3CCCCC3)n2)n1`: the Activity in experiment [1] is 50%; in [2], “Dose-dependent effect”. The result in experiment [10] and in [8] was inactive.
Take `O=C(Nc1ccc(Cl)cc1)Nc1cccc(Nc2cccc(N3CCCC3)n2)n1`: the Activity is 60% in experiment [1] and “Dose-dependent effect” in [2]. For the same molecule, the result in [10] and in experiment [8] was inactive.
Turning to `O=C(Nc1ccc(Cl)cc1)Nc1cccc(Nc2ccc(F)cc2)c1`, the Activity in experiment [1] was 90%; in experiment [2] it was “Dose-dependent effect”; in experiment [7], 35%; in experiment [8], 30%. Besides, the result in [6] and in [12] was inactive. Further, in [11], the result was Active.
